Measured values from ChEMBL document CHEMBL1135621, “Development of novel EDG3 antagonists using a 3D database search and their structure-activity relationships” (J Med Chem, 2002).

Biological target: Sphingosine 1-phosphate receptor 3 (Homo sapiens) (UniProt Q99500)
Assay: Inhibitory effect towards Sphingosine 1-phosphate receptor Edg-3 (EDG3)
Set-up: concentration or dose not given beside the values
Settings: concentration not given here
Outline: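 Hela cells transfected with human EDG3 cDNA, seeded in DMEM/10% FBS for 24 h at 37 °C, then in MEM for 24 h. Cells are loaded with 5 µM Calcium Green-1 AM in D-PBS(+) for 60 min, given 10 µM test compound for 5 min, then challenged with 1 µM S1P. Fluorescence (ex 485/em 535 nm) is read every 3 s for 30 s. Inhibition (%) is the RFU difference versus the 0.1% DMSO control, averaged over triplicate wells, run on three separate days.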

Sequence of Sphingosine 1-phosphate receptor 3 (Homo sapiens) (Q99500 whole entry): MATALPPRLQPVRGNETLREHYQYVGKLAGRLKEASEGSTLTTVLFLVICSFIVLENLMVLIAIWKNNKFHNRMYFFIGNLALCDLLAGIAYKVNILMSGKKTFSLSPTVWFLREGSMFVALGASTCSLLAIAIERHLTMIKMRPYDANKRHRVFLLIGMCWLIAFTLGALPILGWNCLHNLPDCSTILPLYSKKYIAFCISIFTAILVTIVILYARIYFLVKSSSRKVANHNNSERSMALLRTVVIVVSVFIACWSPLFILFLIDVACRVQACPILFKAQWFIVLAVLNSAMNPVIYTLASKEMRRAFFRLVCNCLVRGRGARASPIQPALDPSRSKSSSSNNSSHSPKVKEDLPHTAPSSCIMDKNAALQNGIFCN

Row | Compound | inhibition [%]
1 | CCCCCCCCCC1NC(C(=O)O)CS1 (stereo not drawn) | 14.8
2 | CCCCCc1ccc(C2N[C@H](C(=O)O)CS2)cc1 (stereo partly drawn) | 13
3 | CCCCCCCCCCCCCC1NC(C(=O)O)CS1 (stereo not drawn) | 6.6
4 | CCCCCCCCCc1cccc(C2N[C@H](C(=O)O)CS2)c1 (stereo partly drawn) | 37.2
5 | CCCCCCCCCCC[C@H]1N[C@H](C(=O)O)CS1 | 37.6
6 | CCCCCCCCCCCCC1NC(C(=O)O)CS1 (stereo not drawn) | 15.9
7 | CCCCCCCCCCCC1NC(C(=O)O)CCS1 (stereo not drawn) | 9.4
8 | CCCCCCCCCCCCCC1NC(C(=O)O)CCS1 (stereo not drawn) | 5.9

Further lines, results first:

Row | inhibition [%] | Compound
9 | 9.3 | CCCCCCCCCCC1NC(C(=O)O)CCS1 (stereo not drawn)
10 | 21.9 | CCCCCCCCCc1ccc(C2N[C@H](C(=O)O)CS2)cc1 (stereo partly drawn)
11 | 34.5 | CCCCCCCCCC[C@H]1N[C@H](C(=O)O)CS1
12 | 9.9 | CCCCCc1cccc(C2N[C@H](C(=O)O)CS2)c1 (stereo partly drawn)
13 | 42.9 | CCCCCCCc1ccc(C2N[C@H](C(=O)O)CS2)cc1 (stereo partly drawn)
14 | 26.4 | CCCCCCCCCCC1NC(C(=O)O)CS1 (stereo not drawn)
15 | 43.4 | CCCCCCCc1cccc(C2N[C@H](C(=O)O)CS2)c1 (stereo partly drawn)
16 | 6.9 | CCCCCCCCCC1NC(C(=O)O)CCS1 (stereo not drawn)
17 | 0 | CCCCCCC1NC(C(=O)O)CS1 (stereo not drawn)
18 | 0.3 | CCCCCCCCCCCCC1NC(C(=O)O)CCS1 (stereo not drawn)
